From PubChem
An excerpt weighted towards active compounds, which were near 3.9% of everything screened.
TAAR1 ag: human TAAR1 agonism; CHO RD-HGA16 TAAR1, Fluo-8 calcium fluorescence; vehicle wells 0%, saturating PEA agonist 100%; 360,000 tested, 0.99% active; activation, % at 3 µM; AID 624467; Q96RJ0;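 active = activation above the mean activation of all test compounds in the run plus 3 SD, cut at about 38% in these data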
Target sequence (Q96RJ0 whole entry, looked up): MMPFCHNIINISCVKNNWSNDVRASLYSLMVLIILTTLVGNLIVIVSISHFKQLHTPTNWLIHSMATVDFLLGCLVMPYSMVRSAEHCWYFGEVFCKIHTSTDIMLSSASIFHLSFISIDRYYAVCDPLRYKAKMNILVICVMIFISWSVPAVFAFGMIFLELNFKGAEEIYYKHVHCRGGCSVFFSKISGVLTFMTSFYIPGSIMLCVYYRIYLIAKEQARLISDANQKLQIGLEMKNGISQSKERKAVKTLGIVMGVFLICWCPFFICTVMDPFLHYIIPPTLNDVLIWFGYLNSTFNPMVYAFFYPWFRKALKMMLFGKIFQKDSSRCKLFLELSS
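Test system: RD-HGA16 (CHO) cells co-expressing Gα16 and hTAAR1 | Doses: Single dose, 3 µM | Schedule: 17-24 h seeding, 75 min 37 °C dye, 30 min RT | Evaluation: % activation from peak over basal fluorescence ratio, DMSO-to-PEA scaled | Technique: Kinetic Fluo-8 calcium fluorescence | Benchmarks: Low control DMSO, high control PEA (EC100)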
TAAR1 antag: human TAAR1 antagonism. AID 624466. 360,000 tested, 1.5% active. Q96RJ0. CHO RD-HGA16 TAAR1, Fluo-8 calcium fluorescence, antagonist. inhibition, % at 3 µM;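 active = inhibition above a per-plate cutoff, the mean inhibition of test compounds on that plate plus 3 SD, cut at about 49% in these data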;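 note: 0% = DMSO plus EC80 beta-PEA response and 100% = DMSO alone without agonist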
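Assay system: CHO-derived RD-HGA16 cells stably expressing human TAAR1 plus Gα16. Timing: 140 s kinetic read after compound, 140 s after agonist. Technique: kinetic Fluo-8 calcium fluorescence measurement. Measure: % inhibition of agonist calcium response.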
OX1R antag-1: blocks the human orexin 1 receptor; CHO/OX1R cells, Fluo-8 calcium fluorescence, orexin A; 330,000 tested, 0.43% active; inhibition, % at 5 µM;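 active = inhibition above its plate's threshold, mean inhibition of all tested compounds on the plate plus 3 SD, cut at about 37% in these data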;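 note: 0% = orexin A challenge wells and 100% = SB-334867-A antagonist wells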
Target sequence (O43613 whole entry, looked up): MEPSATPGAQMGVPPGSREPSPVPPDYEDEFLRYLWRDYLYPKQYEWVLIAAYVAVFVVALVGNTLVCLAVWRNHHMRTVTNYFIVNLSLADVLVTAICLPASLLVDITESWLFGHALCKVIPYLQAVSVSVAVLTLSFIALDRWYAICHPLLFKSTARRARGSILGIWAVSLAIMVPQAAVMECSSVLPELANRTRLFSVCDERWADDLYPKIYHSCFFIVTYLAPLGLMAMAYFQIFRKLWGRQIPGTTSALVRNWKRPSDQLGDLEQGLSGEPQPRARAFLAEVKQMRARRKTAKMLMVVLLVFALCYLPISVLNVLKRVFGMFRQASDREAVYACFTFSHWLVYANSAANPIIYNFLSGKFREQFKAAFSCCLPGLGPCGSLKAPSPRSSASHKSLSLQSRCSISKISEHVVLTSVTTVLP
CHO parental Ca: signal in parental CHO cells, OX1R antagonist counter-screen; parental CHO-K1, ATP-induced calcium, Fluo-8 fluorescence; inhibition, % at 5.6 µM; 330,000 tested, 0.63% active; AID 463079;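 active = inhibition above that plate's mean sample inhibition plus 3 SD, cut at about 26% in these data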;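 note: 0% = ATP-challenged DMSO wells and 100% = DMSO wells without ATP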
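Material: Parental CHO cells | Reagent: ATP | Compound dosing: Single nominal dose of 5.6 µM per compound | Detection: Intracellular calcium via Fluo-8 no-wash fluorescent dye | Read-out: % inhibition of ATP-induced calcium mobilization | Benchmarks: Low control ATP plus DMSO, high control DMSO only | Replicates: Singlicate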
OX1R antag-2: OX1R (human) antagonism; OX1R-expressing cells, FRET antagonist read-out; inhibition, % at 6.6 µM; O43613; 330,000 tested, 1.8% active; in the data active = inhibition mostly above about 38%, no sharp cut-off; inactive = mostly below about 40%;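 note: 0% = agonist challenge alone and 100% = reference antagonist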
TAAR1 ag conf: human TAAR1 agonism, confirmed; shares compounds with TAAR1 ag; CHO RD-HGA16 TAAR1, Fluo-8 calcium fluorescence; scaled: DMSO 0%, maximal phenethylamine 100%; activation, % at 3 µM; 2,400 tested, 82% active; AID 651783;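 active = activation above a cutoff set at the run's mean compound activation plus 3 SD, cut at about 39% in these data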
Ga16 nonsel ag: nonselective agonist in parental cells, TAAR1 agonist counter-screen; CHO-Ga16 parental, Fluo-8 calcium fluorescence; normalized to maximal ATP response, DMSO zero; activation, % at 3 µM; 2,400 tested, 50% active; shares compounds with TAAR1 ag;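 active = activation above the run cutoff, the mean activation over all tested wells plus 3 SD, cut at about 12% in these data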;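 note: 0% = DMSO wells and 100% = maximal ATP response on the peak over basal ratio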
TAAR1 desens: TAAR1 response desensitization, agonist counter-screen. shares compounds with TAAR1 ag. CHO RD-HGA16 hTAAR1, Fluo-8 calcium, beta-PEA response inhibition. inhibition, % at 3 µM. 2,400 tested, 46% active;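 active = inhibition above the run cutoff, the mean inhibition of all test compounds plus 3 SD, cut at about 49% in these data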;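 note: beta-PEA stimulus applied at its EC80; loss of beta-PEA calcium signal after compound pretreatment read as receptor desensitization; 0% = DMSO with beta-PEA at EC80 and 100% = DMSO alone without agonist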
Ga16 nonsel ant: counter-screen for TAAR1 agonists: nonselective Ga16 antagonists; CHO-Ga16 ATP-induced calcium, Fluo-8 fluorescence; shares compounds with TAAR1 ag; 2,400 tested, 39% active; inhibition, % at 3 µM; AID 651952;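 active = inhibition above the plate's mean compound inhibition plus 3 SD, computed per plate, cut at about 22% in these data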;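 note: 0% = EC80 ATP with DMSO and 100% = DMSO wells without ATP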
Numbers without * were called inactive; . = not tested or not shown.

SMILES | TAAR1 ag | TAAR1 antag | OX1R antag-1 | CHO parental Ca | OX1R antag-2 | TAAR1 ag conf | Ga16 nonsel ag | TAAR1 desens | Ga16 nonsel ant
O=C(O)CC(NC(=O)C1c2ccccc2Oc2ccccc21)c1ccc(OC2CCCC2)cc1 (stereo unspecified) | 57.6* | -12.1 | -3.8 | -8.1 | 20.4 | 82.9* | 49.0* | 12.1 | 0.5
O=C(c1ccco1)N1CCN(c2ncnc3scc(-c4ccccc4)c23)CC1 | 8.1 | 24.4 | -37.0 | -30.8 | 32.7 | . | . | . | .
O=C(NCCc1ccccc1Cl)[C@@H]1CCCN1C(=O)[C@@H](NC(=O)N1CCOCC1)c1ccccc1 | 41.9* | 3.4 | . | . | . | 60.5* | 3.9 | 31.6 | 7.1
Cc1cc(C)c2c(c1)/C(=N/NC(=O)c1cc(C)oc1C)CCC2 | 81.8* | -9.4 | -10.2 | -6.8 | 12.5 | 20.2 | 1.6 | 18.6 | 5.1
CCc1ccc(Nc2cc(=O)n(C3CCCCC3)c(=O)[nH]2)cc1 | 79.3* | 43.8 | 7.6 | -7.6 | -2.3 | 107.6* | 49.9* | 80.9* | 31.8*
CC(C)OC(=O)CN1C(=O)S/C(=C/c2ccc(N3CCCCC3)o2)C1=O | 63.3* | 65.1* | -21.7 | -12.2 | 2.3 | 52.8* | 55.5* | 58.8* | 64.1*
CC(=O)N1CCN(C(=O)CNC(=O)c2ccc(C)s2)CC1 | 3.4 | -13.2 | . | . | . | . | . | . | .
COc1cc(/C=C2\SC(=O)N(CCN)C2=O)ccc1OS(=O)(=O)c1cc(C)ccc1C | 53.7* | -2.7 | . | . | . | 72.1* | 29.4* | 57.3* | 17.9
O=C(NNC(=S)NC(=O)C12CC3CC(CC(C3)C1)C2)c1ccncc1 | 155.3* | 93.0* | 43.8 | 28.9 | -4.1 | 121.7* | 102.7* | 72.5* | 55.3*
COc1ccc(OC)c(CC(=O)Nc2ccc3c(c2)c(=O)n(C)n3Cc2cccc(C(F)(F)F)c2)c1 | 3.0 | -5.5 | . | . | . | . | . | . | .
CC(C)c1ccccc1NC1=CC(=O)CC(C)(C)C1 | 3.0 | 7.1 | -20.7 | -12.8 | 4.9 | . | . | . | .
O=c1cc(Nc2ccc3c(c2)OCCO3)[nH]c(=O)n1C1CCCCC1 | 10.4 | 8.9 | -18.4 | -17.5 | 11.9 | . | . | . | .
COc1ccc(NC(=S)N2CCc3ccccc3C2)cc1 | 83.7* | 52.8* | -3.9 | -7.4 | 12.9 | 93.4* | 9.2 | 31.1 | -3.2
OC[C@@H]1CN(CCc2ccccc2)C[C@H](n2cnc3c(N4CCOCC4)ncnc32)O1 | 61.2* | 8.5 | . | . | . | 74.2* | 2.7 | 43.4 | 7.9
Cc1ccc(-n2nc3c(=O)n(CC(=O)NCCc4ccccc4C)nc(C)c3c2C)cc1 | . | . | -22.5 | -14.1 | 13.6 | . | 1.8 | . | 6.7
CCOC(=O)N1CCN(c2nc(-c3cccc(OC)c3)cc(C(F)(F)F)n2)CC1 | 11.9 | 1.9 | -37.6 | -8.8 | 16.6 | . | . | . | .
NCCCC(C(=O)O)N(C(=O)OCc1ccccc1)C(=O)OCc1ccccc1 (stereo unspecified) | 0.8 | 2.0 | . | . | . | . | . | . | .
COc1ccc(C(=O)Nc2nc3ccccc3c(=O)[nH]2)cc1 | 10.0 | -9.9 | -9.4 | -12.9 | 42.4 | . | . | . | .
O=C(O)/C=C/C(=O)NCCCc1ccccc1 | 73.5* | 33.6 | -0.6 | 2.5 | 20.2 | 103.5* | 2.1 | 78.1* | -2.5
CC(=O)Nc1cccc(-c2ccnc3c2CC(C)(C(=O)NCC2CC2)O3)c1 (stereo unspecified) | -0.5 | -11.5 | . | . | . | . | . | . | .
CC1(C)CC[C@]2(C(=O)O)CC[C@]3(C)C(=CC[C@@H]4[C@@]5(C)CC[C@H](O[C@@H]6O[C@H](C(=O)O)[C@@H](O)[C@H](O[C@@H]7OC[C@H](O)[C@H](O)[C@H]7O)[C@H]6O)C(C)(C)[C@@H]5CC[C@]43C)[C@@H]2C1 | 109.2* | 109.3* | 110.8* | 100.4* | 33.6 | 83.9* | 66.0* | 104.5* | 94.8*
Cc1cc(N2CCCCC2)nc(NCc2ccccc2)n1 | 99.5* | 64.1* | -10.4 | 7.9 | 14.1 | 73.4* | 38.0* | 70.9* | 49.6*
COc1cccc(/C=N/Nc2nc(Nc3ccccc3)nc(-n3nc(C)cc3C)n2)c1O | 83.7* | 75.6* | 21.6 | 34.2 | 59.2 | 49.5* | 46.6* | 76.2* | 62.8*
O=C(CSc1nc(=O)n2cc(Cl)ccc2n1)NCCc1ccccc1 | 50.0* | 8.4 | -19.3 | -1.9 | 25.3 | 68.3* | 6.5 | 12.1 | 7.8
CCOC(=O)[C@]12CCC=C1N(Cc1ccc3c(c1)OCO3)C(=O)[C@H](CC(=O)N1CCN(C(=O)c3ccco3)CC1)C2 | 5.2 | 1.2 | . | . | . | . | . | . | .
SMILES | TAAR1 ag | TAAR1 antag | OX1R antag-1 | CHO parental Ca | OX1R antag-2 | TAAR1 ag conf | Ga16 nonsel ag | TAAR1 desens | Ga16 nonsel ant
CC(C)CC(C(=O)NCC1CCCO1)N(C(=O)Cn1nnc(-c2ccc(F)cc2)n1)c1cccc(C(F)(F)F)c1 (stereo unspecified) | 6.4 | -12.0 | -9.9 | -14.3 | 8.5 | . | . | . | .
COc1ccc(/C=C/CN2CCC(C(=O)NC(c3ccc(F)cc3)c3ccc4ccccc4n3)CC2)cc1 (stereo unspecified) | 47.2* | 31.6 | . | . | . | 39.6* | 22.7* | 27.5 | 26.1*
Oc1c(C=Nc2cccc3cccnc23)sc2ccccc12 | 129.5* | 93.6* | 99.0* | 49.0* | 43.5 | 38.9* | 68.9* | 57.9* | 68.8*
Cc1ccc(C(=O)Nc2ccc(S(=O)(=O)NCc3ccco3)cc2)cc1 | 7.3 | -11.7 | 6.6 | -1.1 | 11.1 | . | . | . | .
C[C@@H]1CN([C@@H](C)CO)C(=O)CCCn2cc(nn2)CO[C@H]1CN(C)C(=O)Nc1ccc(F)cc1 | 8.3 | 1.0 | . | . | . | . | . | . | .
Cc1ccc(O)c(-c2cc(C(=O)Nc3cccnc3)[nH]n2)c1 | 3.3 | -5.6 | -3.2 | -9.1 | 22.7 | . | . | . | .
CC(=O)Nc1sc(/C(C#N)=C/c2ccc(Cl)c(Cl)c2)nc1-c1ccc(C)cc1 | 68.4* | 81.5* | . | . | . | 42.3* | 56.0* | 75.9* | 66.5*
CC1CN=C(NS(=O)(=O)c2ccccc2)N1 (stereo unspecified) | 7.2 | -30.8 | . | . | . | . | . | . | .
O=C(Cn1nnc2ccccc21)N/N=C\c1cccs1 | 45.5* | 19.9 | -2.6 | -1.1 | 4.4 | 81.9* | 4.5 | 43.1 | 3.3
COc1ccc(NC(=O)c2cc(C3CCCCN3S(=O)(=O)Cc3ccccc3)on2)cn1 (stereo unspecified) | 1.0 | -5.3 | . | . | . | . | . | . | .
COc1ccc2cc(C(c3nnnn3C(C)(C)C)N3CCc4ccccc4C3)c(=O)[nH]c2c1 (stereo unspecified) | . | . | -20.3 | -5.7 | 19.8 | . | . | . | .
O=C(NCCc1ccccc1Cl)[C@@H]1CCCN1C(=O)[C@H](Cc1cccnc1)NC(=O)N1CCOCC1 | 48.7* | 10.9 | . | . | . | 77.0* | 0.0 | 45.9 | 4.7
CCN1CCN(C(=O)C2CC(=O)N(c3ccc(Cl)cc3)C2)CC1 (stereo unspecified) | -0.6 | -15.8 | -10.4 | 0.5 | 15.4 | . | . | . | .
Cc1nn(CC(=O)N2CCc3ccccc3C2)c(C)c1[N+](=O)[O-] | 57.9* | -13.2 | -9.4 | 4.0 | 48.8 | 68.6* | 0.9 | 22.9 | 2.8
